CaV13 ICDI inh – Primary screen for inhibitors of IQ motif and Ca2+-dependent inactivation inhibitor domain binding in CACNA1D, Förster resonance energy transfer in living cells, … | HEK cells, CFP/YFP FRET ICDI-IQ, plate reader, 10 min; percent FRET-ratio fall versus neutral wells | inhibition, % at 12.3 µM | actives 0.098% (n = 340,000) | AID 743397;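 active = mean replicate inhibition of at least 30% and at least 1% of replicates passing that level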;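 note: 0% = median of the neutral control wells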
DENV2 CPE – inhibitors of DENV2 cytopathic effect, primary screen, cell-based, plate reader, single concentration. DENV2-infected cells, cytopathic effect rescue. actives 1.7% (n = 350,000). CPE inhibition, % at 9.99 µM. AID 651640, 2012; in the data active = CPE inhibition above about 20%, passing the limit was not always enough; tested in BHK-21 cells;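 note: 0% = median of neutral control wells and 100% = median of positive control wells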
FN deposit inh – inhibitors of fibronectin matrix deposition, primary screen, AH1F cells, Alexa488-fibronectin fluorescence, plate reader; AH1F fibroblasts, overnight; inhibition, % at 12.6 µM; actives 0.086% (n = 350,000); AID 743247, 2014;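 active = mean inhibition across replicates of 30% or more, regardless of how many single replicates reach that level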;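 note: positive control wells lacked labelled fibronectin entirely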
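Test system: AH1F fibroblast monolayer depositing Alexa488-labelled fibronectin into matrix. Input: 10000 cells per well. Technique: fluorescence, ex 485 nm, em 525 nm. Buffer or medium: DMEM plus 2% serum, read in PBS. Timing: 1 h cell adhesion before compound, then overnight fibronectin incubation. Compound: single dose, pinned. Read-out basis: inhibition from reduced deposited-fibronectin fluorescence.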
CASP6 VEID inh – human caspase-6 inhibitors, primary screen, biochemical, VEID-R110 fluorescence, single point, set 2 | inhibition, % at 12.5 µM | P55212 | purified caspase-6, Z-VEID-R110 cleavage fluorescence | actives 0.53% (n = 350,000);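 active = mean inhibition across replicates at least about 35%, with every replicate also reaching that limit, limit read from the data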;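 note: 0% = median of neutral control wells and 100% = no fluorescence left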
Target sequence (P55212 24-179 limits assumed): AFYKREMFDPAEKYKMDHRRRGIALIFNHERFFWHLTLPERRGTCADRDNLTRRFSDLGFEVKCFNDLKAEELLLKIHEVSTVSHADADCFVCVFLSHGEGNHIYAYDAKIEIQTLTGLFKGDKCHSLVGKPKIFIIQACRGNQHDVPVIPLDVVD
Target sequence (P55212 194-293 limits assumed): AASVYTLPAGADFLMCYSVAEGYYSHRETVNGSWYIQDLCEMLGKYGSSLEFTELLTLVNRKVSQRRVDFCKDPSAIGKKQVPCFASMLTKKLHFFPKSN
Xi reactivation – activators of inactive X chromosome reactivation, primary screen, imaging, XiGFP fibroblasts, GFP high-content imaging, set 2; XiGFP mouse fibroblasts, % GFP-positive cells imaging, 3 d; cells co-treated with 5-aza-dC sensitizer; scaled so ellipticine positive control = 100%; activation, % at 7.58 µM; actives 0.055% (n = 360,000);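 active = mean normalized replicate activation at least 10% and every replicate at or above 10%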;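 note: 0% = median of on-plate neutral control wells and 100% = ellipticine 6 µM median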
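assay system = SV40-immortalized XiGFP fibroblast cells, line 68-5-11 | buffer or medium = DMEM plus 5-aza-dC sensitizer | doses = single-point pinned compound dosing | times = 3-day compound exposure, then 15 min fixation at room temperature | benchmarks = positive control ellipticine, 6 µM final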
Active calls of the source: *; . = no result given. A selection: hits, their analogues and other compounds. The true share with any hit is near 2%.

SMILES | CaV13 ICDI inh | DENV2 CPE | FN deposit inh | CASP6 VEID inh | Xi reactivation
CNC(=O)CSc1nnc(NC(=O)C2CC(=O)N(c3ccccc3OC)C2)s1 (stereo not drawn) | -4 | 33* | -2 | 5 | 0
C[C@@H]1CN([C@@H](C)CO)S(=O)(=O)c2ccc(C#Cc3ccccc3)cc2O[C@@H]1CN(C)S(=O)(=O)c1cn(C)cn1 | . | -7 | -28 | 0 | 0
COc1ccc(/C=C/C(=O)c2ccc([N+](=O)[O-])o2)cc1OC | -7 | 1 | 35* | -3 | 14*
C[C@H](CO)N1C[C@H](C)[C@@H](CN(C)Cc2ccc(C(=O)O)cc2)OCc2ccccc2-c2ccccc2C1=O | . | . | 7 | . | 0
COc1cc(/C=C2\SC(c3ccc(C)cc3)=NC2=O)cc(OC)c1O | -6 | 3 | . | 1 | .
C[C@H](CO)N1C[C@H](C)[C@@H](CN(C)Cc2ccc3c(c2)OCO3)OCc2ccccc2-c2c(n(C)c3ccccc23)C1=O | . | . | -2 | . | 0
O=C(c1cccnc1)N1CC2(C1)[C@@H](c1ccccc1)[C@@H](CO)N2C(=O)CC1CC1 | . | 30* | -3 | 1 | 0
CCN(C[C@H]1N[C@H](CO)[C@@H]1c1ccc(-c2ccc(F)cc2)cc1)C(=O)COC | . | 45* | -9 | 2 | 0
Cc1c(C#N)c(O)[nH]c(=O)c1N=Nc1ccc(Cl)c(C(=O)O)c1 | -4 | 2 | -1 | 0 | 0
Cc1ccc(S(=O)(=O)N(C)C[C@@H]2OCCCC[C@@H](C)Oc3ccc(NC(=O)CCCN(C)C)cc3C(=O)N([C@@H](C)CO)C[C@H]2C)cc1 | . | 5 | 1 | -1 | 0
CC[C@]12c3[nH]c4cc(CCC(=O)N(C)C)ccc4c3CCN1C(=O)[C@@H](CC(=O)NCc1ccco1)C[C@@H]2C(=O)N1CCN(C(=O)C2CC2)CC1 | -5 | 25* | 2 | 5 | 0
O=C(C[C@H]1C[C@H]2c3cc(NC(=O)C4CCC4)ccc3O[C@H]2[C@H](CO)O1)NCc1ccc2c(c1)OCO2 | . | 1 | 6 | 1 | 0
CC(=C\c1ccco1)/C=C(\C#N)C(=O)NCCc1c[nH]c2ccccc12 | -2 | 58* | -2 | -1 | 0
Cc1oc2ccc(O)cc2c1C(=O)c1ccc(Br)cc1 | -2 | 14 | 34* | 0 | 0
C[C@H]1CN([C@@H](C)CO)C(=O)c2cc(NC(=O)CCCN(C)C)ccc2O[C@@H]1CN(C)S(=O)(=O)c1cn(C)cn1 | . | 38* | . | 4 | 0
C[C@@H]1CN([C@H](C)CO)C(=O)c2cccc(NS(=O)(=O)c3ccc(F)cc3)c2O[C@@H]1CN(C)C(=O)Nc1ccc2c(c1)OCO2 | . | 24* | . | 2 | 0
C[C@@H]1CN([C@@H](C)CO)C(=O)Cc2cc(NC(=O)CCC(F)(F)F)ccc2O[C@H]1CN(C)C(=O)Nc1cccc2ccccc12 | . | . | -1 | . | 0
COCC(=O)N1C[C@H](C)[C@H](OC)CN(C)C(=O)c2cc(NC(=O)c3ccccc3)ccc2OC[C@@H]1C | . | -2 | 4 | 1 | 0
C[C@@H]1CN([C@H](C)CO)C(=O)c2cc(NC(=O)NC3CCCCC3)ccc2O[C@@H](C)CCCCO[C@@H]1CN(C)S(=O)(=O)c1ccc(F)cc1 | . | 3 | -3 | -2 | 0
CO[C@@H]1CN(C)C(=O)c2ccc(NC(=O)Nc3ccccc3)cc2OC[C@@H](C)N(C(C)=O)C[C@@H]1C | . | 51* | -5 | -2 | 0
CCOc1ccc(C(=O)C(CN2CCOCC2)c2ccccc2)cc1 (stereo not drawn) | -5 | . | 20 | . | 5
COCCN(C[C@@H]1[C@@H](c2ccccc2)[C@H](CO)N1C(C)=O)C(=O)c1ccncc1 | . | 24* | 10 | -1 | 0
CN(C)CC(=O)N[C@H]1CC[C@@H](CCNC(=O)C2CC2)O[C@@H]1CO | . | -5 | -5 | 2 | 0
CSc1cccc(NC(=O)CC2Oc3ccccc3NC2=O)c1 (stereo not drawn) | -4 | 37* | -2 | 1 | 0
O=[N+]([O-])c1ccc(Sc2cccc[n+]2[O-])c2nonc12 | -5 | -21 | 51* | 62* | 59*

Screens deposited in PubChem by Broad Institute.
